ChEMBL document CHEMBL1138360, “Hypoxia-selective 3-alkyl 1,2,4-benzotriazine 1,4-dioxides: the influence of hydrogen bond donors on extravascular transport and antitumor activity” (J Med Chem, 2007)

Columns and labels:
HT-29 [1] = experiment: Cytotoxicity against HT29 cells under hypoxic condition after 4 hrs; type: functional, cell-based; settings: Homo sapiens, HT-29, 4 h
Procedure, shortened: (§1)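 HT29 or SiHa cells exposed to drug for 4 h in 96-well plates under anoxia (H2/Pd anaerobic chamber). IC50 determined.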

[2] = Cmax in CD1 mouse plasma at 562 umol/kg, ip; type: ADME, organism-based; parameters: dose 562 umol/kg, route intraperitoneal
Procedure, shortened: (§2)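 Single i.p. dose to homozygous nude CD-1 Foxn1nu mice, at 75 or 100% of MTD (MTD set by 1.33-fold dose steps; highest dose without death, >15% weight loss or severe morbidity in any of six mice). Total drug measured in plasma by HPLC. AUC, Cmax and terminal t½ derived noncompartmentally. Measured levels taken as free drug.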

[3] = AUC (0 to infinity) in CD1 mouse plasma at 562 umol/kg, ip; type: ADME, organism-based; parameters: dose 562 umol/kg, time infinity, route intraperitoneal; procedure, shortened: as §2
SiHa [4] = experiment: Ratio of IC50 for SiHa cells in aerobic condition to IC50 for SiHa cells in hypoxic condition after 4 hrs; type: functional, Homo sapiens
Procedure, shortened: (§3)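 Aerobic and anoxic (H2/Pd chamber) IC50s measured in the same experiment after 4 h exposure, HT29 or SiHa cells. Ratio computed as aerobic IC50/anoxic IC50.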

[5] = Terminal half life in CD1 mouse plasma at 562 umol/kg, ip; type: ADME, organism-based; procedure, shortened: as §2
HT-29 [6] = experiment: Drug penetration in anoxic HT29 cells assessed as penetration half distance; type: ADME, cell-based; settings: human
HT-29 [7] = experiment: Cell viability in anoxic HT29 cells assessed as drug level providing 10% surviving fraction by clonogenic assay; type: cell-based; settings: human
SiHa [8] = experiment: Cytotoxicity against SiHa cells under hypoxic condition after 4 hrs; type: functional, cell-based; settings: Homo sapiens; procedure, shortened: as §1
HT-29 [9] = experiment: Diffusion coefficient, D in aerobic HT29 multicellular layers; type: ADME, cell-based; settings: human
Procedure, shortened: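 Drug flux measured through HT29 multicellular layers on Teflon support membranes under 95% O2 at 37 °C, 50 µM initial donor concentration. Donor and receiver levels fitted with a diffusion model. Layer thickness estimated from flux of internal standard urea.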

HT-29 [10] = experiment: Antitumor activity against HT29 tumor inoculated in CD1 nude mouse at 562 umol/kg, ip administered 5 mins after gamma irradiation by excision assay relative to radiation alone; type: functional, Homo sapiens
Procedure, shortened: (§4)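 HT29 xenografts in nude CD-1 mice received 20 Gy γ radiation, then a single i.p. drug dose 5 min later, at 100% or 75% of MTD. Tumors excised 18 h afterwards, dissociated to single cells and plated for clonogens/g tumor. Hypoxic cell kill = log(clonogens/g, radiation only) − log(clonogens/g, radiation + drug).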

HT-29 [11] = experiment: Ratio of IC50 for HT29 cells in aerobic condition to IC50 for HT29 cells in hypoxic condition after 4 hrs; type: functional, Homo sapiens; procedure, shortened: as §3
HT-29 [12] = experiment: Antitumor activity against HT29 tumor inoculated in CD1 nude mouse at 562 umol/kg, ip relative to control; type: functional, Homo sapiens
[13] = Toxicity in ip dosed CD1 mouse; type: organism-based; settings: in vivo
Procedure, shortened: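 Single i.p. doses given to homozygous nude CD-1 Foxn1nu mice, with the vehicle formulated per compound. Doses escalated in 1.33-fold increments. MTD was defined as the highest dose causing no mortality, no body weight loss >15% and no other severe morbidity in any of six mice.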

[14] = AUC (0 to infinity) in CD1 mouse plasma at 421 umol/kg, ip; type: ADME, organism-based; parameters: dose 421 umol/kg, time infinity, route intraperitoneal; procedure, shortened: as §2
HT-29 [15] = experiment: Antitumor activity against HT29 tumor inoculated in CD1 nude mouse at 421 umol/kg, ip relative to control; type: functional, Homo sapiens
HT-29 [16] = experiment: Antitumor activity against HT29 tumor inoculated in CD1 nude mouse at 421 umol/kg, ip administered 5 mins after gamma irradiation by excision assay relative to radiation alone; type: functional, Homo sapiens; procedure, shortened: as §4
[17] = Cmax in CD1 mouse plasma at 421 umol/kg, ip; type: ADME, organism-based; parameters: dose 421 umol/kg, route intraperitoneal; procedure, shortened: as §2
[18] = Terminal half life in CD1 mouse plasma at 421 umol/kg, ip; type: ADME, organism-based; procedure, shortened: as §2
[19] = Cmax in CD1 mouse plasma at 133 umol/kg, ip; type: ADME, organism-based; parameters: dose 133 umol/kg, route intraperitoneal; procedure, shortened: as §2
[20] = Terminal half life in CD1 mouse plasma at 133 umol/kg, ip; type: ADME, organism-based; procedure, shortened: as §2
[21] = AUC (0 to infinity) in CD1 mouse plasma at 133 umol/kg, ip; type: ADME, organism-based; parameters: dose 133 umol/kg, route intraperitoneal, time infinity; procedure, shortened: as §2
HT-29 [22] = experiment: Antitumor activity against HT29 tumor inoculated in CD1 nude mouse at 316 umol/kg, ip administered 5 mins after gamma irradiation by excision assay relative to radiation alone; type: functional, Homo sapiens; procedure, shortened: as §4
[23] = Cmax in CD1 mouse plasma at 316 umol/kg, ip; type: ADME, organism-based; parameters: dose 316 umol/kg, route intraperitoneal; procedure, shortened: as §2
[24] = AUC (0 to infinity) in CD1 mouse plasma at 316 umol/kg, ip; type: ADME, organism-based; parameters: dose 316 umol/kg, time infinity, route intraperitoneal; procedure, shortened: as §2
[25] = Terminal half life in CD1 mouse plasma at 316 umol/kg, ip; type: ADME, organism-based; procedure, shortened: as §2
[26] = AUC (0 to infinity) in CD1 mouse plasma at 750 umol/kg, ip; type: ADME, organism-based; parameters: dose 750 umol/kg, time infinity, route intraperitoneal; procedure, shortened: as §2
HT-29 [27] = experiment: Antitumor activity against HT29 tumor inoculated in CD1 nude mouse at 750 umol/kg, ip administered 5 mins after gamma irradiation by excision assay relative to radiation alone; type: functional, Homo sapiens; procedure, shortened: as §4
[28] = Cmax in CD1 mouse plasma at 750 umol/kg, ip; type: ADME, organism-based; parameters: dose 750 umol/kg, route intraperitoneal; procedure, shortened: as §2
[29] = Terminal half life in CD1 mouse plasma at 750 umol/kg, ip; type: ADME, organism-based; procedure, shortened: as §2
HT-29 [30] = experiment: Antitumor activity against HT29 tumor inoculated in CD1 nude mouse at 1000 umol/kg, ip relative to control

SMILES	IC50 (HT-29 [1]) [µM]	Ratio IC50 (SiHa [4])	Penetration half distance (HT-29 [6]) [µm]	Activity (HT-29 [7]) [µM·h]	IC50 (SiHa [8]) [µM]	D (HT-29 [9])	Ratio IC50 (HT-29 [11])	MTD [13] [µmol/kg]	other results
CCc1n[n+]([O-])c2ccccc2[n+]1[O-]	6.8	84	63	19.7	5.9	26.12 10^-7cm2/sec	54	562	Cmax [2]: 271 µM; AUC(0-inf) [3]: 146 µM·h; half-life [5]: 11.2 min; Activity (HT-29 [10]): 0.89%; Activity (HT-29 [12]): 0.11%
CCc1n[n+]([O-])c2ccc(OCCN(C)C)cc2[n+]1[O-]	1.3	374	34	5.1	0.8		307	562	AUC(0-inf) [14]: 55.7 µM·h; Activity (HT-29 [15]): 0.23%; Activity (HT-29 [16]): 0.88%; Cmax [17]: 55.5 µM; half-life [18]: 32.2 min
CCc1n[n+]([O-])c2ccc(OC)cc2[n+]1[O-]	16.8	175	34	69.9	6.8		73	750	Cmax [2]: 71.5 µM; AUC(0-inf) [3]: 138 µM·h; Activity (HT-29 [10]): 0.76%
CCc1n[n+]([O-])c2ccc(OCCN3CCCCC3)cc2[n+]1[O-]	1.5	302	34	6.8	1		254	178	Cmax [19]: 9.8 µM; half-life [20]: 25 min; AUC(0-inf) [21]: 7.75 µM·h
COCCc1n[n+]([O-])c2ccccc2[n+]1[O-]	3.5	61	34	21.3	1.6	20.89 10^-7cm2/sec	49	421	AUC(0-inf) [14]: 113 µM·h; Activity (HT-29 [15]): 0.3%; Activity (HT-29 [16]): 0.8%; Cmax [17]: 176 µM; half-life [18]: 18 min
CCc1n[n+]([O-])c2cc(OCCCN3CCOCC3)ccc2[n+]1[O-]	3	181	34	7.1	1.3		147	421	Activity (HT-29 [22]): 0.98%; Cmax [23]: 30.1 µM; AUC(0-inf) [24]: 33 µM·h; half-life [25]: 36 min
CCc1n[n+]([O-])c2ccc(OCCCN3CCOCC3)cc2[n+]1[O-]	6.8	217		38.6	4.3	7.48 10^-7cm2/sec	153	1000	AUC(0-inf) [26]: 162 µM·h; Activity (HT-29 [27]): 1.66%; Activity (HT-29 [6]): 64 µM; Cmax [28]: 150 µM; half-life [29]: 34.8 min; Activity (HT-29 [30]): 0.14%
